These results are taken from ChEMBL document CHEMBL1275401, “2'-Deoxy-2'-spirocyclopropylcytidine revisited: a new and selective inhibitor of the hepatitis C virus NS5B polymerase” (J Med Chem, 2010).

The nature of series [1]: AUC (0 to 24 hrs) in Beagle dog at 75 mg/kg, po. The format is ADME, organism-based, Canis lupus familiaris. More on the design: time < 24 hr, dose 75 mg/kg, route oral. The following applies: plasma. An outline of the steps: (§1)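 Single oral dose given as a solution in 20% hydroxypropyl-β-cyclodextrin to Beagle dogs, three per dose. Blood was taken on EDTA at 0.5, 1, 2, 4, 6, 8, 24 and 48 h, kept on ice away from light, and centrifuged at 4 °C within 1 h; plasma was stored at −20 °C. Analyte was protein-precipitated with acetonitrile and measured by LC-MS (LOQ ≥5.00 ng/mL). Noncompartmental parameters.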

The nature of series [2]: AUC (0 to 24 hrs) in Sprague-Dawley rat at 90 mg/kg, po. The format is ADME, organism-based. More on the design: time < 24 hr, dose 90 mg/kg, route oral. The following applies: plasma. The essentials:
(§2)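 Male Sprague-Dawley rats, three per dose, received a single oral solution in 20% hydroxypropyl-β-cyclodextrin. EDTA blood was collected at 0.5, 1, 2, 4, 7 and 24 h, kept on ice protected from light, and spun at 4 °C within 1 h; plasma was stored at −20 °C. Parent nucleoside was quantified by LC-MS after acetonitrile precipitation (standard curve 5-2000 ng/mL). Noncompartmental analysis.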

Series [3] can be described thus: Tmax in Sprague-Dawley rat at 15 mg/kg, po. The format is ADME, organism-based. More on the design: dose 15 mg/kg, route oral. The following applies: in vivo. An outline of the steps: as §2
Series [4] is described as follows: Cytotoxicity against human HuH7 cells expressing CMV-Luc after 3 days by luciferase assay. The format is cell-based, Huh-7. An outline of the steps: (§3)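 Huh7 cells stably carrying luciferase under the CMV constitutive promoter, or MT4 cells with luciferase under the HIV LTR promoter, were cultured with or without compound dilutions for 3 days at 37 °C in humidified 5% CO₂. Luciferase activity served as the measure of proliferation, giving the CC₅₀ as 50% inhibition of growth. Values are averages of at least four repeats.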

Series [5] is described as follows: Cmax in Beagle dog at 15 mg/kg, po. The format is ADME, organism-based, Canis lupus familiaris. Set-up: dose 15 mg/kg, route oral. The following applies: in vivo. An outline of the steps:
as §1

The nature of series [6]: Tmax in Beagle dog at 15 mg/kg, po. The format is ADME, organism-based, Canis lupus familiaris. More on the design: dose 15 mg/kg, route oral. The following applies: in vivo. An outline of the steps:
as §1

Series [7] can be described thus: Cmax in Sprague-Dawley rat at 15 mg/kg, po. The following applies: in vivo. The format is ADME, organism-based. Set-up: dose 15 mg/kg, route oral. An outline of the steps:
as §2

Series [8] is described as follows: Tmax in Beagle dog at 75 mg/kg, po. The format is ADME, organism-based, Canis lupus familiaris. Set-up: dose 75 mg/kg, route oral. The following applies: in vivo. An outline of the steps:
as §1

Series [9] can be described thus: Cmax in Beagle dog at 75 mg/kg, po. The format is ADME, organism-based, Canis lupus familiaris. More on the design: dose 75 mg/kg, route oral. The following applies: in vivo. The essentials:
as §1

The nature of series [10]: Cmax in Sprague-Dawley rat at 90 mg/kg, po. The following applies: in vivo. The format is ADME, organism-based. Set-up: dose 90 mg/kg, route oral. An outline of the steps:
as §2

A further series relates to Hepatitis C virus. The series is described as follows: Antiviral activity against Hepatitis C virus subtype 1b with adaptive mutations of E1202G, T1280I, K1846T […] infected in human HuH7 cells assessed as inhibition of viral replication after 3 days by luciferase assay. The format is functional, organism-based, Hepacivirus hominis. The following applies: genotype 1b, Huh-7, 72 h. The essentials: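 Huh7-Rep cells carrying the genotype 1b subgenomic luciferase reporter replicon (clone ET; adaptive mutations E1202G, T1280I, K1846T). 2500 cells per well were exposed to a nine-point 1/4 serial dilution of compound. Replication was read out as luciferase activity, and EC50 was derived from it. Values are averages of at least four repeats.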

A short description of series [11]: AUC (0 to 24 hrs) in Beagle dog at 15 mg/kg, po. The format is ADME, organism-based, Canis lupus familiaris. More on the design: time < 24 hr, dose 15 mg/kg, route oral. The following applies: plasma. The essentials:
as §1

The nature of series [12]: Cytotoxicity against human MT4 cells expressing LTR-Luc after 3 days by luciferase assay. The format is cell-based. The essentials:
as §3

The nature of series [13]: Tmax in Sprague-Dawley rat at 90 mg/kg, po. The format is ADME, organism-based. Set-up: dose 90 mg/kg, route oral. The following applies: in vivo. An outline of the steps:
as §2

Series [14] is described as follows: AUC (0 to 7 hrs) in Sprague-Dawley rat at 15 mg/kg, po. The format is ADME, organism-based. More on the design: time < 7 hr, dose 15 mg/kg, route oral. The following applies: plasma. The essentials: as §2
Series [15] can be described thus: AUC (0 to 7 hrs) in Sprague-Dawley rat at 10 mg/kg, po. The format is ADME, organism-based. More on the design: time < 7 hr, dose 10 mg/kg, route oral. The following applies: plasma. The essentials:
as §2

Series [16] is described as follows: Cmax in Sprague-Dawley rat at 10 mg/kg, po. The following applies: in vivo. The format is ADME, organism-based. Set-up: dose 10 mg/kg, route oral. The essentials:
as §2

The nature of series [17]: Tmax in Sprague-Dawley rat at 10 mg/kg, po. More on the design: dose 10 mg/kg, route oral. The format is ADME, organism-based. The following applies: in vivo. The essentials:
as §2

The nature of series [18]: Tmax in Sprague-Dawley rat at 60 mg/kg, po. The format is ADME, organism-based. More on the design: dose 60 mg/kg, route oral. The following applies: in vivo. The essentials: as §2
Series [19] in a line: Cmax in Sprague-Dawley rat at 60 mg/kg, po. The format is ADME, organism-based. More on the design: dose 60 mg/kg, route oral. The following applies: in vivo. The essentials: as §2
Series [20] is described as follows: AUC (0 to 7 hrs) in Sprague-Dawley rat at 60 mg/kg, po. The following applies: plasma. The format is ADME, organism-based. More on the design: time < 7 hr, dose 60 mg/kg, route oral. The essentials: as §2

The structures appear in SMILES notation.

In general, AUC(0-t) refers to the area under the concentration-time curve up to a stated or last time point. Lower therefore signals low exposure. Broadly, the Tmax is the time at which the peak concentration occurs. What is called CC50 is the concentration at which the toxic effect on the cells reaches its halfway point. Low readings indicate greater toxicity to the cells, high ones lower toxicity to the cells. For orientation: Cmax means the maximum level reached in the sampled fluid or tissue. The term EC50 denotes the concentration giving half of the maximal effect. `CC(C)C(=O)OC[C@H]1O[C@@H](n2ccc(N)nc2=O)C2(CC2)[C@@H]1OC(=O)C(C)C`: the AUC(0-t) at 24 h in series [1] amounted to 204000 ng·h/mL; in [2], 40000 ng·h/mL; in series [11], 37000 ng·h/mL. The Tmax in series [3] was 0.8 h; in series [6] it was 1.5 h; in [8], 1.3 h; in series [13] it was 0.7 h. In addition, the CC50 at 72 h in [4] and in series [12] was greater than 98.4 µM throughout. For the same molecule, the Cmax amounted to 6300 ng/mL in [5], 2390 ng/mL in series [7], 42800 ng/mL in [9] and 11400 ng/mL in [10]. In addition, the EC50 in the series with Hepatitis C virus came to 20.3 µM. For the same molecule, the AUC(0-t) at 7 h in [14] came to 7220 ng·h/mL.
Consider `CC(C)C(=O)O[C@@H]1[C@@H](CO)O[C@@H](n2ccc(N)nc2=O)C12CC2`, for which the AUC(0-t) at 7 h in series [15] turned out to be 2620 ng·h/mL. Moreover, the CC50 at 72 h in series [4] and in [12] was greater than 98.4 µM in each case. Also, in series [16], the Cmax came out at 184 ng/mL. Besides, the EC50 in the series with Hepatitis C virus was found to be 42.8 µM. Besides, the Tmax in series [17] amounted to 0.7 h.
On to `C[C@@]1(F)[C@H](O)[C@@H](CO)O[C@H]1n1ccc(N)nc1=O`, for which the CC50 at 72 h in series [4] and in series [12] was greater than 98.4 µM in each case. Besides, the EC50 in the series with Hepatitis C virus came to 1.9 µM.
On to `[N-]=[N+]=N[C@]1(CO)O[C@@H](n2ccc(N)nc2=O)[C@H](O)[C@@H]1O` [4'-AZIDOCYTIDINE], for which the CC50 at 72 h in series [4] and in series [12] was greater than 98.4 µM throughout. Also, the EC50 in the series on Hepatitis C virus was found to be 4.3 µM.
As for `C[C@@]1(O)[C@H](O)[C@@H](CO)O[C@H]1n1ccc(N)nc1=O`, the CC50 at 72 h in series [4] and in series [12] was greater than 98.4 µM throughout. Further, the EC50 in the series on Hepatitis C virus worked out at 4.6 µM.
Turning to `Nc1ccn([C@@H]2O[C@H](CO)[C@@H](O)C23CC3)c(=O)n1`, the AUC(0-t) at 7 h in series [15] turned out to be 248 ng·h/mL; in series [20], 1640 ng·h/mL. The Tmax in series [18] was 1.3 h; in series [17] it was 1 h. Further, the CC50 at 72 h in series [4] and in series [12] was greater than 98.4 µM in each case. Besides, the results for the Cmax in series [19] and in series [16] were 527 ng/mL and 85 ng/mL, respectively. The EC50 in the series with Hepatitis C virus worked out at 7.3 µM.
